Activity calls are given as the source filed them. No cut-off for these calls is given here.
Legend:
MDA-MB-435 [1] = assay: Ratio of IC50 for human MDA-MB-435 cells to IC50 for human HCT116 cells; type: functional
HCT-116 = assay: Cytotoxicity against human HCT116 cells after 3 days by trypan blue assay; type: functional, cell-based; settings: HCT-116, 72 h
MDA-MB-435 [2] = assay: Cytotoxicity against human MDA-MB-435 cells 48 hrs by SRB assay; type: functional, cell-based; settings: MDA-MB-435, 48 h
A10 [3] = assay: Disruption of microfilament in rat A10 cells at 5 uM after 18 hrs using DAPI staining by fluorescence microscopy
MC-38 [4] = assay: Cytotoxicity against mouse Colon 38 cells at 1.1 uM by disk diffusion soft agar colony formation assay; type: functional; settings: read-out: IZ
Outline: (§1)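 Disk diffusion soft-agar colony formation assay with murine colon 38 cells. The compound is adsorbed onto a disk at a concentration similar to the other compounds tested. The read-out is the zone of inhibition (Z), recorded in mm.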

MC-38 [5] = assay: Cytotoxicity against mouse Colon 38 cells at 3.5 uM by disk diffusion soft agar colony formation assay; type: functional; settings: read-out: IZ; outline: as §1
MC-38 [6] = assay: Cytotoxicity against mouse Colon 38 cells at 4.0 uM by disk diffusion soft agar colony formation assay; type: functional; settings: read-out: IZ; outline: as §1
A10 [7] = assay: Disruption of microfilament in rat A10 cells at 9 uM after 18 hrs using DAPI staining by fluorescence microscopy; type: functional, cell-based
MC-38 [8] = assay: Cytotoxicity against mouse Colon 38 cells at 1.9 uM by disk diffusion soft agar colony formation assay; type: functional; settings: read-out: IZ
Outline: (§2)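 Soft agar disk diffusion colony formation assay with murine colon 38 cells, run alongside murine L1210 and CFU-GM. Compound adsorbed onto a disk at similar loadings across compounds. Read-out is the zone of inhibition (Z) in mm. Full method described previously.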

MC-38 [9] = assay: Cytotoxicity against mouse Colon 38 cells at 5.1 uM by disk diffusion soft agar colony formation assay; type: functional; settings: read-out: IZ; outline: as §2

| SMILES | Ratio IC50 (MDA-MB-435 [1]) | IC50 (HCT-116) [µM] | IC50 (MDA-MB-435 [2]) [µM] | Activity (A10 [3]) | zone of inhibition at 1.1 µM (MC-38 [4]) [mm] | zone of inhibition at 3.5 µM (MC-38 [5]) [mm] | zone of inhibition at 4 µM (MC-38 [6]) [mm] | Activity (A10 [7]) | zone of inhibition at 1.9 µM (MC-38 [8]) [mm] | zone of inhibition at 5.1 µM (MC-38 [9]) [mm] |
| --- | --- | --- | --- | --- | --- | --- | --- | --- | --- | --- |
| C/C1=C/C(=O)O[C@@H](CC(O)[C@@H]2CSC(=O)N2)C[C@H](O)CC[C@H](C)/C=C\CC1 (some centres undefined) [LATRUNCULIN C] | <0.3 | > 100 | 34.3 | inactive |  |  |  |  |  |  |
| C/C(=C/C(=O)O)CC/C=C\[C@@H](C)CC[C@@H]1CC=CC(=O)O1 [LATRUNCULEIC ACID] | 0.5 | 48 | 26.1 | inactive |  |  |  |  |  |  |
| CO[C@]1([C@@H]2CSC(=O)N2)C[C@H]2C[C@@H](CC[C@H](C)/C=C\CC/C(C)=C\C(=O)O2)O1 [15-METHOXYLATRUNCULIN B] | 0.6 | 49 | 29.7 | inactive |  |  |  |  |  |  |
| C/C1=C/C(=O)O[C@@H]2C[C@@H](CC[C@H](C)/C=C\[C@H](O)[C@@H](O)CC1)O[C@@](O)([C@@H]1CSC(=O)N1)C2 [LATRUNCULOL A] | 4.4 | 0.48 | 2.1 | Active | 23.5 |  |  |  |  |  |
| C/C1=C/C(=O)O[C@@H]2C[C@@H](CC[C@H](C)/C=C\[C@H](O)[C@@H](O)CC1)O[C@@](O)([C@H]1CSC(=O)N1)C2 [18-EPI-LATRUNCULOL A] | >9.1 | 5.5 | > 50 | inactive |  | 17 |  |  |  |  |
| C/C1=C/C(=O)O[C@@H]2C[C@@H](CC[C@H](C)/C=C\[C@H](O)[C@H](O)CC1)O[C@@](O)([C@@H]1CSC(=O)N1)C2 [LATRUNCULOL C] | <0.2 | > 53 | 11.9 | Active |  |  |  |  |  |  |
| C/C1=C/C(=O)O[C@@H]2C[C@@H](CC[C@H](C)/C=C\[C@@H]3OC(C)(C)O[C@H]3CC1)O[C@@](O)([C@@H]1CSC(=O)N1)C2 | 1.5 | 5.1 | 7.9 | Active |  |  | 21 |  |  |  |
| C/C1=C/C(=O)O[C@@H]2C[C@@H](CC[C@H](C)C(=O)/C=C/C(O)CC1)O[C@@](O)([C@@H]1CSC(=O)N1)C2 (some centres undefined) | <0.6 | > 53 | 30.5 |  |  |  |  | inactive |  |  |
| C/C1=C/C(=O)O[C@@H]2C[C@@H](CC[C@H](C)/C=C\C=C\CC1)O[C@@](O)([C@@H]1CSC(=O)N1)C2 [LATRUNCULIN A] | 2.5 | 1.1 | 2.8 | Active |  |  |  |  | 9 |  |
| C/C1=C/C(=O)O[C@@H]2C[C@@H](CC[C@H](C)/C=C\CC1)O[C@@](O)([C@@H]1CSC(=O)N1)C2 [LATRUNCULIN B] | 0.7 | 7.1 | 4.8 | Active |  |  |  |  |  | 13 |
| CO[C@H]1/C=C\[C@@H](C)CC[C@@H]2C[C@H](C[C@](O)([C@@H]3CSC(=O)N3)O2)OC(=O)/C=C(/C)CC[C@@H]1O [LATRUNCULOL B] | 1.9 | 2.1 | 4 | Active | 19.5 |  |  |  |  |  |
| C/C1=C/C(=O)O[C@@H]2C[C@@H](CC[C@H](C)/C=C\CC(=O)CC1)O[C@@](O)([C@@H]1CSC(=O)N1)C2 [LATRUNCULONE B] | 1.1 | 0.92 | 1 | Active | 19.5 |  |  |  |  |  |
| C/C1=C/C(=O)O[C@@H]2C[C@@H](CC[C@H](C)/C=C\CC1)O[C@@](O)([C@H]1CSC(=O)N1)C2 [16-EPI-LATRUNCULIN B] | 0.5 | 38 | 17 | Active |  |  |  |  |  |  |

From ChEMBL document CHEMBL1152271, “Interrogating the bioactive pharmacophore of the latrunculin chemotype by investigating the metabolites of two taxonomically unrelated sponges” (J Med Chem, 2008)
